Measured values gathered from unrelated publications.
Compare with care: the assays were run in different laboratories. Values after ≈ are worked out from the molar mass of the structure shown.
LCK: Tyrosine-protein kinase Lck (LCK, Homo sapiens, UniProt P06239)
MAP3K10: Mitogen-activated protein kinase kinase kinase 10 (MAP3K10, Homo sapiens, UniProt Q02779)
PIP4K2C: Phosphatidylinositol 5-phosphate 4-kinase type-2 gamma (PIP4K2C, Homo sapiens, UniProt Q8TBX8)

The remaining binding of `CCCCC(=O)Nc1ccc(-c2ccc3ncn(CCC)c(=O)c3c2)cn1` is reported as 100% (Dual specificity mitogen-activated protein kinase kinase 4 (MAP2K4, Homo sapiens, UniProt P45985); binding; competition with immobilised ligand; 0.5 µM).
`CNC(=O)c1ccccc1Nc1nc(Nc2ccc(CO)cc2)ncc1Cl` has a remaining activity of 1.89% (LCK; enzyme activity; inhibitor; 1 µM).
For `C1=C/COCc2cc(ccc2OCCN2CCCC2)Nc2nccc(n2)-c2cccc(c2)COC/1`, the remaining binding was 84% (Proto-oncogene tyrosine-protein kinase receptor Ret (RET, Homo sapiens, UniProt P07949, V804M); binding; 0.1 µM).
With `C#Cc1cc(-c2cc(Nc3nc(N[C@@H](C)c4ccc(F)cn4)ncc3Cl)n[nH]2)ccc1C=O` the inhibition was 54.5% (MAP3K10; enzyme activity; inhibitor; 0.2 µM).
For `COc1ccc2oc(-c3ccc4nc(N)oc4c3)c/c(=N\c3ccccc3NC(=O)CCN)c2c1`, the remaining binding was 104% (Serine/threonine-protein kinase 38 (STK38, Homo sapiens, UniProt Q15208); binding; 1 µM).
With `C#Cc1cnc(Nc2ccnc(CO)c2)nc1Nc1ccccc1S(C)(=O)=NC#N` (stereo not shown) the remaining activity was 14.6% (LCK; enzyme activity; inhibitor; 1 µM).
The inhibition of `CCCC(=O)Nc1ccc(-c2ccc3ncn(CCC)c(=O)c3c2)cn1` is reported as 99.5% (PIP4K2C; binding; competition with immobilised ligand; 0.5 µM).
`COc1cccc2c(N3CCC(CCP(=O)(O)O)CC3)ncnc12` gave a residence time of 8.73 min (Ectonucleotide pyrophosphatase/phosphodiesterase family member 1 (ENPP1, Homo sapiens, UniProt P22413); binding; SPR).
`CCCCC(=O)Nc1ccc(-c2ccc3ncn(CCF)c(=O)c3c2)cn1` has an inhibition of 97.5% (PIP4K2C; binding; competition with immobilised ligand; 0.5 µM).
For `CS(=O)(=NC#N)c1ccccc1Nc1nc(Nc2ccnc(CO)c2)ncc1Cl` (stereo not shown), the remaining activity was 41% (LCK; enzyme activity; inhibitor; 1 µM).
The IC20 of `COc1cc(/C=N/NC(=S)NN=Cc2ccc([N+](=O)[O-])o2)ccc1Oc1ccnc2cc(Cl)ccc12` is reported as 1.65 µg/mL (≈ 3.14 µM) (Aldo-keto reductase family 1 member B1 (AKR1B1, Homo sapiens, UniProt P15121); enzyme activity; inhibitor).
`N[C@@H](CC(=O)O)C(=O)O` gave a ΔTm of about 3 °C (Electrogenic aspartate/glutamate antiporter SLC25A13, mitochondrial (SLC25A13, Homo sapiens, UniProt Q9UJS0); thermal stability; DSF; 1 mM).
The inhibition of `Cc1cc(O)c(-c2ccc([C@@H](C)CN(C)C)cc2)c2c1[nH]c(=O)c1sccc12` is reported as -11.7% (MAP3K10; enzyme activity; inhibitor; 0.1 µM).
